The source made the active and inactive calls. The rule behind the calls is not given here.
Tests used:
[1] = Toxicity in Wistar kyoto rat assessed as a large amount of exudation in glomerulus at 10 mg/kg, ip administered for 14 days by TEM assay; type: organism-based; conditions: in vivo, 336 h
In short: (§1)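 WKY rats were given 10 mg·kg⁻¹ intraperitoneally daily for 14 days, with vehicle-treated controls. Liver and kidney were collected and fixed in 4% glutaraldehyde. Tissue was examined after HE staining by light microscopy and by transmission electron microscopy at 6000, 10000 and 20000-fold.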

[2] = system: Rattus norvegicus; experiment: Antihypertensive activity in ip dosed spontaneously hypertensive Wistar kyoto rat assessed as reduction in diastolic arterial pressure administered for 6 hrs and measured every 30 mins post treatment by tail-cuff method; type: functional, organism-based
In short: (§2)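 Male SHRs (8 weeks, 300 ± 25 g; 6 per group), given compound intraperitoneally once daily at 8 am in 0.5% (w/v) sodium carboxymethyl cellulose/DMSO 3/1 (v/v), 2 mL·kg⁻¹. Vehicle-treated SHR and WKY controls. SBP, DBP and heart rate were measured by tail-cuff on awake, restrained rats before dosing, then every 30 min for 6 h. Values are mean ± SD of four independent experiments.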

[3] = Cardiotoxicity in SHR rat assessed as myocardial fibers thickening at 10 mg/kg, ip administered for 14 days by H and E staining based microscopic assay; type: toxicity, organism-based; conditions: in vivo, 336 h
In short: (§3)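 SHRs were given 10 mg·kg⁻¹ intraperitoneally per day for 14 consecutive days, with an ibuprofen comparator and a normal control. Myocardial tissue was then removed. Sections were HE-stained for light microscopy and also examined by transmission electron microscopy at 6000, 10000 and 20000-fold.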

[4] = Toxicity in Wistar kyoto rat assessed as visible gaps in hepatocytes at 10 mg/kg, ip administered for 14 days by H and E staining based assay; type: organism-based; conditions: in vivo, 336 h
In short: (§4)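 WKY rats were dosed intraperitoneally at 10 mg/kg daily for 14 days, using the 10% 1,3-propanediol vehicle, with a vehicle control group. Liver and kidney were collected and fixed immediately in 4% glutaraldehyde. Sections were stained with haematoxylin and eosin and scored for structural change under light microscopy.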

[5] = Toxicity in Wistar kyoto rat assessed as central venous in liver at 10 mg/kg, ip administered for 14 days by H and E staining based assay; type: organism-based; conditions: in vivo, 336 h; in short: as §1
[6] = Cardiotoxicity in SHR rat assessed as neatly arranged myocardial fibers at 10 mg/kg, ip administered for 14 days by H and E staining based microscopic assay; type: toxicity, organism-based; conditions: in vivo, 336 h; in short: as §3
[7] = Toxicity in Wistar kyoto rat assessed as increase in heterochromatin in liver tissue at 10 mg/kg, ip administered for 14 days by TEM assay; type: organism-based; conditions: in vivo, 336 h
In short: (§5)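 After 14 days of daily intraperitoneal dosing at 10 mg/kg in WKY rats, with vehicle controls, liver and kidney were fixed in 4% glutaraldehyde. Ultrastructure was examined by transmission electron microscopy at 6000-, 10000- and 20000-fold magnification.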

[8] = Toxicity in Wistar kyoto rat assessed as stromal hyperplasia at 10 mg/kg, ip administered for 14 days by TEM assay; type: organism-based; conditions: in vivo, 336 h; in short: as §5
[9] = Toxicity in Wistar kyoto rat assessed as chromatin edge collection in liver tissue at 10 mg/kg, ip administered for 14 days by TEM assay; type: organism-based; conditions: in vivo, 336 h; in short: as §1
[10] = Toxicity in Wistar kyoto rat assessed as swollen glomerular endothelial cells at 10 mg/kg, ip administered for 14 days by TEM assay; type: organism-based; conditions: in vivo, 336 h; in short: as §5
[11] = Toxicity in Wistar kyoto rat assessed as swollen hepatocytes at 10 mg/kg, ip administered for 14 days by H and E staining based assay; type: organism-based; conditions: in vivo, 336 h; in short: as §4
[12] = Cardiotoxicity in SHR rat assessed as thin myocardial fiber formation at 10 mg/kg, ip administered for 14 days by H and E staining based microscopic assay; type: toxicity, organism-based; conditions: in vivo, 336 h; in short: as §3
[13] = Toxicity in Wistar kyoto rat assessed as loose cytoplasm in kidney tissue at 10 mg/kg, ip administered for 14 days by H and E staining based assay; type: organism-based; conditions: in vivo, 336 h; in short: as §4
[14] = Toxicity in Wistar kyoto rat assessed as necrosis in renal tubular epithelial cells at 10 mg/kg, ip administered for 14 days by H and E staining based assay; type: organism-based; conditions: in vivo, 336 h; in short: as §4
[15] = Toxicity in Wistar kyoto rat assessed as hepatic sinus congestion at 10 mg/kg, ip administered for 14 days by H and E staining based assay; type: organism-based; conditions: in vivo, 336 h; in short: as §1
[16] = Toxicity in Wistar kyoto rat assessed as intact hepatic lobule structure at 10 mg/kg, ip administered for 14 days by H and E staining based assay; type: organism-based; conditions: in vivo, 336 h; in short: as §4
[17] = Toxicity in Wistar kyoto rat assessed as swollen proximal convoluted tubule cells at 10 mg/kg, ip administered for 14 days by H and E staining based assay; type: organism-based; conditions: in vivo, 336 h; in short: as §4
[18] = Toxicity in Wistar kyoto rat assessed as light staining in cytoplasm of liver tissue at 10 mg/kg, ip administered for 14 days by H and E staining based assay; type: organism-based; conditions: in vivo, 336 h; in short: as §4
[19] = system: Rattus norvegicus; experiment: Antihypertensive activity in spontaneously hypertensive Wistar kyoto rat assessed as reduction in diastolic arterial pressure at 20 mg/kg, ip administered for 6 hrs and measured every 30 mins post treatment by tail-cuff method; type: functional; in short: as §2
[20] = system: Rattus norvegicus; experiment: Antihypertensive activity in spontaneously hypertensive Wistar kyoto rat assessed as reduction in systolic arterial pressure at 40 mg/kg, ip administered for 6 hrs and measured every 30 mins post treatment by tail-cuff method; type: functional; in short: as §2
[21] = system: Rattus norvegicus; experiment: Antihypertensive activity in spontaneously hypertensive Wistar kyoto rat assessed as reduction in diastolic arterial pressure at 40 mg/kg, ip administered for 6 hrs and measured every 30 mins post treatment by tail-cuff method; type: functional; in short: as §2
[22] = system: Rattus norvegicus; experiment: Antihypertensive activity in spontaneously hypertensive Wistar kyoto rat assessed as reduction in diastolic arterial pressure at 10 mg/kg, ip administered for 6 hrs and measured every 30 mins post treatment by tail-cuff method; type: functional; in short: as §2
[23] = Toxicity in Wistar kyoto rat assessed as swollen renal cells at 10 mg/kg, ip administered for 14 days by H and E staining based assay; type: organism-based; conditions: in vivo, 336 h; in short: as §4
[24] = system: Rattus norvegicus; experiment: Antihypertensive activity in spontaneously hypertensive Wistar kyoto rat assessed as reduction in systolic arterial pressure at 10 mg/kg, ip administered for 6 hrs and measured every 30 mins post treatment by tail-cuff method; type: functional; in short: as §2
[25] = system: Rattus norvegicus; experiment: Cardioprotective activity in SHR rat assessed as change in muscle fiber nature at 10 mg/kg, ip administered for 14 days by TEM analysis; type: functional, organism-based; in short: as §3
[26] = system: Rattus norvegicus; experiment: Cardioprotective activity in SHR rat assessed as change in myocardial disk dissociation at 10 mg/kg, ip administered for 14 days by TEM analysis; type: functional, organism-based; in short: as §3
[27] = system: H9c2; experiment: Cytoprotective activity against H2O2-induced toxicity in rat H9c2 cells assessed as reduction in cell de-fromation at 10 to 80 uM pretreated with compound followed by H2O2 addition and measured after 1 to 8 hrs by giemsa staining based microscopic method; type: functional
In short: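 H9c2 cells were injured with H₂O₂ (400 µM) for 1, 4 or 8 h to give light, medium and heavy damage, in the presence of compound at 10–80 µM. Acetaminophen or ibuprofen served as controls. Viability was measured as mean ± SD of three experiments. SOD and MDA contents were measured as mean ± SD of four experiments. Morphology was assessed by Giemsa staining under light microscopy.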

[28] = system: Rattus norvegicus; experiment: Cardioprotective activity in SHR rat assessed as change in muscle fiber mitochondria at 10 mg/kg, ip administered for 14 days by TEM analysis; type: functional, organism-based; in short: as §3
[29] = system: Rattus norvegicus; experiment: Cardioprotective activity in SHR rat assessed as neatly arrange myofibrils at 10 mg/kg, ip administered for 14 days by TEM analysis; type: functional, organism-based; in short: as §3

CC(C)Cc1ccc(C(C)C(=O)Oc2ccc(C(N)=S)cc2)cc1 (centres undefined)
Activity [1]: Toxic
Activity [2]: Dose-dependent effect
Activity [3]: Active
Activity [4]: Toxic
Activity [5]: Toxic
Activity [6]: Non-Toxic
Activity [7]: Toxic
Activity [8]: Toxic
Activity [9]: Toxic
Activity [10]: Toxic
Activity [11]: Toxic
Activity [12]: Active
Activity [13]: Toxic
Activity [14]: Toxic
Activity [15]: Toxic
Activity [16]: Non-Toxic
Activity [17]: Toxic
Activity [18]: Toxic

CC(C)Cc1ccc(C(C)C(=O)Oc2ccc(-c3cc(=S)ss3)cc2)cc1 (centres undefined)
Activity [19]: 115.1 mmHg
Activity [20]: 135.1 mmHg
Activity [21]: 112.4 mmHg
Activity [4]: Toxic
Diastolic arterial pressure [22]: 116.3 mmHg
Activity [5]: Toxic
Activity [11]: Toxic
Activity [23]: Toxic
Activity [13]: Toxic
Systolic arterial pressure [24]: 142.9 mmHg
Activity [15]: Toxic
Activity [16]: Non-Toxic
Activity [18]: Toxic

CC(=O)Nc1ccc(OC(=O)CCCCC2CCSS2)cc1 (centres undefined)
Activity [19]: 110.9 mmHg
Activity [20]: 115.3 mmHg
Activity [2]: Dose-dependent effect
Activity [21]: 99.4 mmHg
Activity [25]: Active
Diastolic arterial pressure [22]: 113.8 mmHg
Activity [26]: Active
Activity [6]: Non-Toxic
Activity [27]: Active
Activity [28]: Active
Activity [29]: Active
Activity [12]: Active
Systolic arterial pressure [24]: 139.1 mmHg

— ChEMBL document CHEMBL4334422, “Toxicities and beneficial protection of H2S donors based on nonsteroidal anti-inflammatory drugs” (Medchemcomm, 2019)
